Assay results from ChEMBL document CHEMBL4354843, “Structure-Based Design of a Potent and Selective Covalent Inhibitor for SRC Kinase That Targets a P-Loop Cysteine” (J Med Chem, 2020).

What was measured:
[1] = molecular target: Calcium/calmodulin-dependent protein kinase type II subunit gamma (Homo sapiens) (UniProt Q13555); assay: Binding affinity to wild-type human partial length CAMK2G (R9 to A303 residues) expressed in bacterial expression system assessed as residual binding level at 1 uM by Kinomescan method relative to control
[2] = molecular target: Discoidin domain-containing receptor 2 (Homo sapiens) (UniProt Q16832); assay: Binding affinity to wild-type human partial length DDR2 (V555 to E855 residues) expressed in mammalian expression system assessed as residual binding level at 1 uM by Kinomescan method relative to control
Discoidin domain-containing receptor 2 (Homo sapiens), sequence (Q16832 whole entry, the tested form may be a part): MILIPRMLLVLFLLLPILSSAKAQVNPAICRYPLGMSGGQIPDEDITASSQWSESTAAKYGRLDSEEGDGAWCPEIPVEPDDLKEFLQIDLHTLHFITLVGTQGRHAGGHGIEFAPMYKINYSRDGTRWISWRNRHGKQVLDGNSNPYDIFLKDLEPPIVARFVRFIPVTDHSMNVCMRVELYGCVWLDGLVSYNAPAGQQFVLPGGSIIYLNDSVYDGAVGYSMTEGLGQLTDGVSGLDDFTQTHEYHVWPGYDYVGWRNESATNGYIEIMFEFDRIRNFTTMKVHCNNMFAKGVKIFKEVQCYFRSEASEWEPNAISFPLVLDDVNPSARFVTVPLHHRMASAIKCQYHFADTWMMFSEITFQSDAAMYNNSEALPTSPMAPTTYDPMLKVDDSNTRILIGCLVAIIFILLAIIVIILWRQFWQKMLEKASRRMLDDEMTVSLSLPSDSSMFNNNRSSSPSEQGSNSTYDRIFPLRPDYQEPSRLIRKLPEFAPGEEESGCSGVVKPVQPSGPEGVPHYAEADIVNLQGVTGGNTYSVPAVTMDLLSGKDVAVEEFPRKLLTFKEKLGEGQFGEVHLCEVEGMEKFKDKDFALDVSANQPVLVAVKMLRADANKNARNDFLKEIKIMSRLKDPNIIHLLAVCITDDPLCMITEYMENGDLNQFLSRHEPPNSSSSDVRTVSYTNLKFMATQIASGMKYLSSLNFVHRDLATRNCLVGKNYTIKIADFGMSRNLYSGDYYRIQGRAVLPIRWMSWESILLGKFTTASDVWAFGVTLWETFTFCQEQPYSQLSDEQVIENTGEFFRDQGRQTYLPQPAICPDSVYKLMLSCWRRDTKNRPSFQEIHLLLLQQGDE
Procedure, shortened: (§1)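 Active-site-directed competition binding panel of 468 kinases (KinomeScan), compound at 1 μM. The read-out is kinase remaining bound, given as a percentage of the DMSO control. […]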

[3] = molecular target: Rho-associated protein kinase 1 (Homo sapiens) (UniProt Q13464); assay: Binding affinity to wild-type human partial length ROCK1 (M1 to R415 residues) expressed in mammalian expression system assessed as residual binding level at 1 uM by Kinomescan method relative to control
[4] = molecular target: Tyrosine-protein kinase HCK (Homo sapiens, UniProt P08631); assay: Binding affinity to wild-type human full length HCK (M22 to P526 residues) expressed in bacterial expression system assessed as residual binding level at 1 uM by Kinomescan method relative to control
Tyrosine-protein kinase HCK, sequence (P08631 2-526 limits assumed): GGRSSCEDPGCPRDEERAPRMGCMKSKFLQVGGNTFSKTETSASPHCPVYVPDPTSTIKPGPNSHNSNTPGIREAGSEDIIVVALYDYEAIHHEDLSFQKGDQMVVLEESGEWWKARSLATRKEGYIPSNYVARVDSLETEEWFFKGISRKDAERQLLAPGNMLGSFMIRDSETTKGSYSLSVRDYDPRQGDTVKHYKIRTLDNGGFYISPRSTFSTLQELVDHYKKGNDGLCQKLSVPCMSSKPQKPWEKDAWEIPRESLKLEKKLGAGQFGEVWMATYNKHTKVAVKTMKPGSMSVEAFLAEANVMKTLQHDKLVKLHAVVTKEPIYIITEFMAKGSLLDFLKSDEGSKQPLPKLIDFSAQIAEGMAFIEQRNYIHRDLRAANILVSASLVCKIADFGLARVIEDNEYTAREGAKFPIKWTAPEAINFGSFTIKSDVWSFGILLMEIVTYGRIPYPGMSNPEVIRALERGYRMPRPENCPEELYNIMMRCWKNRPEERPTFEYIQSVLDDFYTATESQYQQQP
Procedure, shortened: (§2)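 KinomeScan, an active site-directed competition binding panel of 468 kinases. The test compound was at 1 μM. The readout is remaining kinase binding as a percentage of the DMSO control. Scores above 35% were treated as weak binding and not listed.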

[5] = molecular target: Casein kinase I isoform gamma-3 (Homo sapiens) (UniProt Q9Y6M4); assay: Binding affinity to wild-type human full length CSNK1G3 (M1 to K447 residues) expressed in bacterial expression system assessed as residual binding level at 1 uM by Kinomescan method relative to control
Casein kinase I isoform gamma-3 (Homo sapiens), sequence (Q9Y6M4 whole entry, looked up, the tested form may be a part, canonical isoform): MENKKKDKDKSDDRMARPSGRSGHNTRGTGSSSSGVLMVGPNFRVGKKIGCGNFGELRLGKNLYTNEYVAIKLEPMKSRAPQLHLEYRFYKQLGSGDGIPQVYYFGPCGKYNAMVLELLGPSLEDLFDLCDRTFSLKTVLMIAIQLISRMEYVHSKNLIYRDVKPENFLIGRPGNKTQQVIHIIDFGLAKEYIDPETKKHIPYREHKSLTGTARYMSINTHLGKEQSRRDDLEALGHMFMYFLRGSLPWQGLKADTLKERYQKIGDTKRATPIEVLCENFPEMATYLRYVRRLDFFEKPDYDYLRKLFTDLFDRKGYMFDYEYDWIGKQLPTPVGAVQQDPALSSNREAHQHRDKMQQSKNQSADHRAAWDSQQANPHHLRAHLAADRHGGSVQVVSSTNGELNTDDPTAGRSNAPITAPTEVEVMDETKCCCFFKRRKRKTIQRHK
Procedure, shortened: (§3)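 Active-site-directed KinomeScan competition binding panel covering 468 kinases, compound tested at 1 μM. Each readout is the kinase signal remaining with compound, expressed as a percentage of the DMSO control. […]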

[6] = system: Receptor-type tyrosine-protein kinase FLT3 (Homo sapiens), P36888 [D835V]; assay: Binding affinity to human partial length FLT3 D835V mutant (V592 to Y969 residues) expressed in bacterial expression system assessed as residual binding level at 1 uM by Kinomescan method relative to control
Procedure, shortened: (§4)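 KinomeScan active site-directed competition binding panel (468 kinases), compound tested at 1 μM. Result expressed as remaining kinase signal versus DMSO control (percent of control).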

[7] = molecular target: Mitogen-activated protein kinase kinase kinase kinase 2 (Homo sapiens) (UniProt Q12851); assay: Binding affinity to wild-type human partial length MAP4K2 (M1 to G318 residues) expressed in mammalian expression system assessed as residual binding level at 1 uM by Kinomescan method relative to control
[8] = molecular target: Receptor-type tyrosine-protein kinase FLT3 (Homo sapiens) (UniProt P36888); assay: Binding affinity to wild-type human partial length FLT3 (V592 to Y969 residues) expressed in bacterial expression system assessed as residual binding level at 1 uM by Kinomescan method relative to control
[9] = system: Epidermal growth factor receptor (Homo sapiens), P00533 [T790M]; assay: Binding affinity to human partial length EGFR T790M mutant (R669 to G1022 residues) expressed in mammalian expression system assessed as residual binding level at 1 uM by Kinomescan method relative to control; procedure, shortened: as §4
[10] = molecular target: Tyrosine-protein kinase Fyn (Homo sapiens) (UniProt P06241); assay: Binding affinity to wild-type human partial length FYN (T243 to L534 residues) expressed in bacterial expression system assessed as residual binding level at 1 uM by Kinomescan method relative to control; procedure, shortened: as §1
[11] = molecular target: Serine/threonine-protein kinase pim-3 (Homo sapiens) (UniProt Q86V86); assay: Binding affinity to wild-type human partial length PIM3 (G16 to A317 residues) expressed in bacterial expression system assessed as residual binding level at 1 uM by Kinomescan method relative to control
[12] = system: Tyrosine-protein kinase ABL1 (Homo sapiens), P00519 [F317L]; assay: Binding affinity to human phosphorylated ABL1 F317L mutant (S229 to K512 residues) expressed in mammalian expression system assessed as residual binding level at 1 uM by Kinomescan method relative to control; procedure, shortened: as §4
[13] = molecular target: Tyrosine-protein kinase FRK (Homo sapiens) (UniProt P42685); assay: Binding affinity to wild-type human partial length FRK (A215 to F503 residues) expressed in bacterial expression system assessed as residual binding level at 1 uM by Kinomescan method relative to control; procedure, shortened: as §1
[14] = molecular target: BMP-2-inducible protein kinase (Homo sapiens) (UniProt Q9NSY1); assay: Binding affinity to wild-type human partial length BIKE (S34 to N329 residues) expressed in bacterial expression system assessed as residual binding level at 1 uM by Kinomescan method relative to control; procedure, shortened: as §2
[15] = molecular target: Mitogen-activated protein kinase kinase kinase 1 (Homo sapiens) (UniProt Q13233); assay: Binding affinity to wild-type human partial length MAP3K1 (L1202 to W1512 residues) expressed in mammalian expression system assessed as residual binding level at 1 uM by Kinomescan method relative to control; procedure, shortened: as §1
Mitogen-activated protein kinase kinase kinase 1 (Homo sapiens), sequence (Q13233 whole entry, the tested form may be a part): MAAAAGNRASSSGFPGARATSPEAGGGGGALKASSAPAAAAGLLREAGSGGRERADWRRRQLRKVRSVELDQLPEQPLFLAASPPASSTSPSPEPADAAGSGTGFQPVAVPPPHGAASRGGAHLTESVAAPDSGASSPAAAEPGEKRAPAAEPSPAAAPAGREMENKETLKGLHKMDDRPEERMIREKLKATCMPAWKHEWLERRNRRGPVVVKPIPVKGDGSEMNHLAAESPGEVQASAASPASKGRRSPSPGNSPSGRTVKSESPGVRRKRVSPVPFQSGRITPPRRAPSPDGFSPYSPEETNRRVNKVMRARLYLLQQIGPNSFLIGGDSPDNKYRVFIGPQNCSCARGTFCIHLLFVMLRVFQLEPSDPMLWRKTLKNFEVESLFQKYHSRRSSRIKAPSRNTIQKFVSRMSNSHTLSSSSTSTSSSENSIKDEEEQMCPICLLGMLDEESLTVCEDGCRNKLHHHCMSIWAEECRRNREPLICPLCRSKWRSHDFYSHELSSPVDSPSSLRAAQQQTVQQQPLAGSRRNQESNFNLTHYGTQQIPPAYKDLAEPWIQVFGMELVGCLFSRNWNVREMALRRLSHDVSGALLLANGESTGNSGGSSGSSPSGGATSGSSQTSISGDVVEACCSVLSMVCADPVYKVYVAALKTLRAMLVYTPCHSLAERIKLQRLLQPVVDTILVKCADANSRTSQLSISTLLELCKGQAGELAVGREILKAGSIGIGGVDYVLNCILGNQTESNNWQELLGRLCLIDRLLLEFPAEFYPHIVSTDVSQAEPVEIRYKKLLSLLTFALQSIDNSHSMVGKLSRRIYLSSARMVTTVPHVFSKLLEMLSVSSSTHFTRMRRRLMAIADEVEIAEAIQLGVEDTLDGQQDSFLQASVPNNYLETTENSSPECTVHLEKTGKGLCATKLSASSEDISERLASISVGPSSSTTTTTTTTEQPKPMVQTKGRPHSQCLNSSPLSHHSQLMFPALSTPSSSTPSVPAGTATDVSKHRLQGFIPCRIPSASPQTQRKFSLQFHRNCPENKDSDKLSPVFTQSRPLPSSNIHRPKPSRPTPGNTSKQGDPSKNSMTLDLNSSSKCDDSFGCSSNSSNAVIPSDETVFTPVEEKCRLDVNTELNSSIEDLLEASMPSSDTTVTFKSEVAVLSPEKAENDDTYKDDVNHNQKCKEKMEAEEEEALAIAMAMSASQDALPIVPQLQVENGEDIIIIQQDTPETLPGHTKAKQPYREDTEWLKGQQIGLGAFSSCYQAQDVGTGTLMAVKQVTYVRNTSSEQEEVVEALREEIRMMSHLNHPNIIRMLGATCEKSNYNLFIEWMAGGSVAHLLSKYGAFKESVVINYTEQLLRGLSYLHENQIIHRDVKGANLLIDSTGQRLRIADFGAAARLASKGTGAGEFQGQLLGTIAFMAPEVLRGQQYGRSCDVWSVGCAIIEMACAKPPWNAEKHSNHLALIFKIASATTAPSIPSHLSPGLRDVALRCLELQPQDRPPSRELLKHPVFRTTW

[16] = system: Receptor-type tyrosine-protein kinase FLT3 (Homo sapiens), P36888 [UNDEFINED MUTATION]; assay: Binding affinity to human partial length FLT3 ITD/F691L double mutant expressed in bacterial expression system assessed as residual binding level at 1 uM by Kinomescan method relative to control; procedure, shortened: as §4
[17] = molecular target: Serine/threonine-protein kinase 4 (Homo sapiens) (UniProt Q13043); assay: Binding affinity to wild-type human full length MST1 (M1 to F487 residues) expressed in bacterial expression system assessed as residual binding level at 1 uM by Kinomescan method relative to control; procedure, shortened: as §2
Serine/threonine-protein kinase 4 (Homo sapiens), sequence (Q13043 whole entry, the tested form may be a part): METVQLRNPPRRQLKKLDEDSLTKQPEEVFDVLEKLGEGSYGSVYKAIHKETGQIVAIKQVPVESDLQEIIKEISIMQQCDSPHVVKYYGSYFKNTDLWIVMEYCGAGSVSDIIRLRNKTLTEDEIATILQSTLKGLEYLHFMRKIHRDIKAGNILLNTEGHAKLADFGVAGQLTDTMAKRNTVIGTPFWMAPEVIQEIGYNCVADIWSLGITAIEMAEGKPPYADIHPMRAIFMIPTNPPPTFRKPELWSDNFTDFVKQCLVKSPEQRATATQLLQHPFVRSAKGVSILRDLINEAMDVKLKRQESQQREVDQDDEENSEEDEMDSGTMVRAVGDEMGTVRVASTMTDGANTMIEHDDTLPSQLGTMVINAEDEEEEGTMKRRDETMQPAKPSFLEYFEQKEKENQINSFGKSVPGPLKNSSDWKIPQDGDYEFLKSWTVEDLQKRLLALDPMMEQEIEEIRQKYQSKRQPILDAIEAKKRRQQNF

[18] = molecular target: Dual specificity protein kinase CLK1 (Homo sapiens) (UniProt P49759); assay: Binding affinity to wild-type human full length CLK1 (M1 to I484 residues) expressed in bacterial expression system assessed as residual binding level at 1 uM by Kinomescan method relative to control; procedure, shortened: as §3
[19] = molecular target: MAP/microtubule affinity-regulating kinase 4 (Homo sapiens) (UniProt Q96L34); assay: Binding affinity to wild-type human partial length MARK4 (K29 to G340 residues) expressed in bacterial expression system assessed as residual binding level at 1 uM by Kinomescan method relative to control
MAP/microtubule affinity-regulating kinase 4 (Homo sapiens), sequence (Q96L34 whole entry, the tested form may be a part): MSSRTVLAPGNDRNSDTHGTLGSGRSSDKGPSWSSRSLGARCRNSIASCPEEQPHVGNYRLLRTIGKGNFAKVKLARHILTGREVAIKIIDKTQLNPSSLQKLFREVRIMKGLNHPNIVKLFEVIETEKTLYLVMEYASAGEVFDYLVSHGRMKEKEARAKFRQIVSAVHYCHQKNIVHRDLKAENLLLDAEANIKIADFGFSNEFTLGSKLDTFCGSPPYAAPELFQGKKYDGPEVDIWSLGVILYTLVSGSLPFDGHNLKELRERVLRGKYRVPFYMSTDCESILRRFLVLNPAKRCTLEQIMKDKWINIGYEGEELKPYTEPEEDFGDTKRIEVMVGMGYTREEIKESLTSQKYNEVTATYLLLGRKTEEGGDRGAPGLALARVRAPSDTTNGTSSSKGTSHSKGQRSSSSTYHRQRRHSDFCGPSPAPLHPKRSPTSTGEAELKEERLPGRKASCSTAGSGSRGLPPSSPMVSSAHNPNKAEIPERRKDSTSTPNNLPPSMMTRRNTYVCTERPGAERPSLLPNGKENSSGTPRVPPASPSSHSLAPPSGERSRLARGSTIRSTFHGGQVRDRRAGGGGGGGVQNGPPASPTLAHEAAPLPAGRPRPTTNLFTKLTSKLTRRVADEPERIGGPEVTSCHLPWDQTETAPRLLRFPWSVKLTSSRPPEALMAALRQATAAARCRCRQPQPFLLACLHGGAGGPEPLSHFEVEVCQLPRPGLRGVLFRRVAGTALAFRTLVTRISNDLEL

[20] = molecular target: Serine/threonine-protein kinase 25 (Homo sapiens) (UniProt O00506); assay: Binding affinity to wild-type human partial length YSK1 (V14 to H295 residues) expressed in bacterial expression system assessed as residual binding level at 1 uM by Kinomescan method relative to control
Serine/threonine-protein kinase 25 (Homo sapiens), sequence (O00506 whole entry, looked up, the tested form may be a part): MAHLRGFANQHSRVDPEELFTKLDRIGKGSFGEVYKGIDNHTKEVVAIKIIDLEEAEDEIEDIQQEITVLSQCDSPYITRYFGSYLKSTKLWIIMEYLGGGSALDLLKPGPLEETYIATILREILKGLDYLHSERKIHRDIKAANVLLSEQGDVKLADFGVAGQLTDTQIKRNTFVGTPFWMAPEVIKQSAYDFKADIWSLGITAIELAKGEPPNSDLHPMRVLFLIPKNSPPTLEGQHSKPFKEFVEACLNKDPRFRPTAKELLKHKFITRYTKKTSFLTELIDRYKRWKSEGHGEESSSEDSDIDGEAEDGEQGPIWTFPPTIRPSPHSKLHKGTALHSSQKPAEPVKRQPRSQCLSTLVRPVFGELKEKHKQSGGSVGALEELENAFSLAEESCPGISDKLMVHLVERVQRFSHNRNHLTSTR

[21] = molecular target: Ribosomal protein S6 kinase alpha-1 (Homo sapiens) (UniProt Q15418); assay: Binding affinity to wild-type human partial length N-terminal RSK1 Kinase domain 1 (M1 to E388 residues) expressed in bacterial expression system assessed as residual binding level at 1 uM by Kinomescan method relative to control
[22] = molecular target: Macrophage colony-stimulating factor 1 receptor (Homo sapiens) (UniProt P07333); assay: Binding affinity to wild-type human partial length CSF1R (I564 to S939 residues) expressed in bacterial expression system assessed as residual binding level at 1 uM by Kinomescan method relative to control; procedure, shortened: as §1

C=CC(=O)Nc1ccccc1Nc1nc(Nc2ccc(N3CCN(C)CC3)cc2)ncc1C(=O)Nc1c(C)cccc1Cl
Activity [1]: 100%
Activity [2]: 26%
Activity [3]: 100%
Activity [4]: 0.8%
Activity [5]: 100%
Activity [6]: 91%
Activity [7]: 100%
Activity [8]: 99%
Activity [9]: 100%
Activity [10]: 2%
Activity [11]: 100%
Activity [12]: 1.3%
Activity [13]: 5.1%
Activity [14]: 94%
Activity [15]: 99%
Activity [16]: 85%
Activity [17]: 93%
Activity [18]: 100%
Activity [19]: 95%
Activity [20]: 100%
Activity [21]: 100%
Activity [22]: 7.3%
